Source: ChEMBL document CHEMBL1151831, “Acylated iridoids with cytotoxicity from Valeriana jatamansi” (J Nat Prod, 2009)

Legend:
Assay type in all cases: functional, cell-based
[1] = Cytotoxicity against human PC3M cells after 24 hrs by MTT assay; conditions: PC-3M
Outline: (§1)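 Human cancer lines from ATCC, seeded at 3000 cells per well and exposed 24 h later to a range of concentrations for 24 h. MTT was then added, plates were incubated a further 24 h, and viability was read as absorbance at 570 nm. IC50 values were calculated from the readings.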

HCT-8 = test: Cytotoxicity against human HCT8 cells after 24 hrs by MTT assay; conditions: HCT-8, 24 h; outline: as §1
A549 = test: Cytotoxicity against human A549 cells after 24 hrs by MTT assay; conditions: A549, 24 h; outline: as §1
Bel-7402 = test: Cytotoxicity against human Bel7402 cells after 24 hrs by MTT assay; conditions: Bel-7402, 24 h; outline: as §1

SMILES | IC50 [1] | IC50 (HCT-8) | IC50 (A549) | IC50 (Bel-7402)
CC(=O)OCC1=CO[C@@H](OC(=O)CC(C)C)[C@H]2C1=C[C@H](OC(=O)CC(C)C)[C@]2(O)CO [JATAMANVALTRATE K] | 5 µM | > 10 µM | > 10 µM | 7.1 µM
CC(=O)O[C@H]1C[C@@H]2C(COC(=O)CC(C)C)=CO[C@@H](OC(=O)CC(C)C)[C@@H]2[C@@]12CO2 [DIDROVALTRATE] | 3.8 µM | 6.6 µM | > 10 µM | 7.5 µM
CC(C)CC(=O)OC(C(=O)OCC1=CO[C@@H](OC(=O)CC(C)C)[C@@H]2[C@@]3(CO3)[C@@H](O)C[C@]12O)C(C)C (stereo partly specified) [JATAMANVALTRATE L] | 3.4 µM | > 10 µM | > 10 µM | 7.6 µM
COC[C@@]1(O)[C@@H](OC(C)=O)C[C@]2(O)C(COC(=O)C(OC(=O)CC(C)C)C(C)C)=CO[C@@H](OC(=O)CC(C)C)[C@H]12 (stereo partly specified) [JATAMANVALTRATE E] | > 10 µM | 9.7 µM | > 10 µM | 8.5 µM
CCOCC1=CO[C@@H](OC(=O)CC(C)C)[C@@H]2[C@@]3(CO3)[C@@H](OC(C)=O)C[C@]12O [JATAMANVALTRATE M] | 6.3 µM | > 10 µM | > 10 µM | > 10 µM
CC(=O)O[C@H]1C[C@@H]2C(COC(=O)CC(C)C)=CO[C@@H](OC(=O)CC(C)C)[C@@H]2[C@@]1(O)COC(=O)CC(C)(C)OC(C)=O [JATAMANVALTRATE F] | 4.3 µM | > 10 µM | > 10 µM | 8.8 µM
CC(=O)OC[C@]1(O)[C@H]2[C@H](OC(=O)CC(C)C)OC=C(COC(=O)C(OC(=O)CC(C)C)C(C)C)[C@@]2(O)C[C@@H]1O (stereo partly specified) [VALERIOTRIATE B] | 3.9 µM | > 10 µM | > 10 µM | > 10 µM
CC(=O)O[C@H]1C[C@]2(O)C(COC(=O)C(OC(=O)CC(C)C)C(C)C)=CO[C@@H](OC(=O)CC(C)C)[C@@H]2[C@@]1(O)COC(=O)CC(C)C (stereo partly specified) [JATAMANVALTRATE B] | 3.9 µM | 6.2 µM | > 10 µM | > 10 µM
CC(=O)OCC1=CO[C@@H](OC(=O)CC(C)C)[C@H]2C1=C[C@H](OC(=O)CC(C)C)[C@]21CO1 [VALTRATE] | 1.6 µM | 1.8 µM | 3.7 µM | 6.1 µM
CC(=O)OCC1=CO[C@@H](OC(=O)CC(C)C)[C@H]2C1=C[C@H](OC(=O)CC(C)C)[C@]2(O)COC(C)=O | > 10 µM | > 10 µM | 8.6 µM | > 10 µM
CC(=O)OCC1=CO[C@@H](OC(=O)CC(C)C)[C@H]2C1=C[C@H](O)[C@]2(O)COC(=O)CC(C)C [JATAMANVALTRATE J] | 5.8 µM | > 10 µM | > 10 µM | > 10 µM
CC(=O)O[C@H]1C[C@]2(O)C(COC(=O)C(OC(=O)CC(C)C)C(C)C)=CO[C@@H](OC(=O)CC(C)C)[C@@H]2[C@@]1(O)COC(=O)CC(C)(C)OC(C)=O (stereo partly specified) [JATAMANVALTRATE A] | 5.3 µM | > 10 µM | > 10 µM | > 10 µM
CC(=O)OC[C@@]1(O)[C@@H](OC(C)=O)C[C@]2(O)C(COC(=O)C(OC(=O)CC(C)C)C(C)C)=CO[C@@H](OC(=O)CC(C)C)[C@H]12 (stereo partly specified) [JATAMANVALTRATE C] | > 10 µM | > 10 µM | > 10 µM | > 10 µM
CC(=O)OC[C@]1(O)[C@H]2[C@H](OC(=O)CC(C)C)OC=C(COC(=O)CC(C)C)[C@H]2C[C@@H]1OC(C)=O [DIDROVALTRATE ACETOXY HYDRIN] | 1.6 µM | 2.6 µM | 3 µM | 4.4 µM
CC(=O)OC[C@]1(O)[C@H]2[C@H](OC(=O)CC(C)C)OC=C(COC(=O)CC(C)C)[C@H]2C[C@@H]1O [JATAMANVALTRATE G] | 5.6 µM | > 10 µM | > 10 µM | 5.9 µM
CC(=O)O[C@H]1C=C2C(COC(=O)CC(C)C)=CO[C@@H](OC(=O)CC(C)C)[C@@H]2[C@@]1(O)COC(=O)c1ccccc1O [JATAMANVALTRATE I] | 3.9 µM | 9.7 µM | > 10 µM | > 10 µM
CC(=O)O[C@H]1C(=O)[C@@]2(C)[C@H]([C@H](OC(=O)c3ccccc3)[C@]3(O)C[C@H](OC(=O)[C@H](O)[C@@H](NC(=O)c4ccccc4)c4ccccc4)C(C)=C1C3(C)C)[C@]1(OC(C)=O)CO[C@@H]1C[C@@H]2O [PACLITAXEL] | 0.027 µM |  | 0.0052 µM | 0.095 µM
CC(=O)OCC1=CO[C@@H](OC(=O)CC(C)C)[C@H]2C1=C[C@H](OC(=O)CC(C)(C)OC(C)=O)[C@]21CO1 [ACEVALTRATE] | 1.4 µM | 1 µM | 2.9 µM | 1.7 µM
CC(=O)O[C@H]1C[C@]2(O)C(COC(=O)C(OC(=O)CC(C)C)C(C)C)=CO[C@@H](OC(=O)CC(C)C)[C@@H]2[C@@]1(O)COC(=O)c1ccccc1O (stereo partly specified) [JATAMANVALTRATE D] | 3.8 µM | 4.5 µM | > 10 µM | 9.7 µM
CC(=O)O[C@H]1C[C@@H]2C(COC(=O)CC(C)C)=CO[C@@H](OC(=O)CC(C)C)[C@@H]2[C@@]1(O)CO [JATAMANVALTRATE H] | 5.2 µM | > 10 µM | > 10 µM | > 10 µM
CC(=O)O[C@H]1C[C@]2(O)C(COC(=O)CC(C)C)=CO[C@@H](OC(=O)CC(C)C)[C@@H]2[C@@]12CO2 | 2.2 µM | 1.5 µM | 7 µM | 2.3 µM
CC(=O)O[C@H]1C[C@]2(O)C(COC(=O)C(OC(=O)CC(C)C)C(C)C)=CO[C@@H](OC(=O)CC(C)C)[C@@H]2[C@@]12CO2 (stereo partly specified) | 1.9 µM | 2.5 µM | 7.4 µM | 4 µM
CC(=O)O[C@H]1C[C@]2(O)C(COC(=O)C(OC(=O)CC(C)C)C(C)C)=CO[C@@H](OC(=O)CC(C)C)[C@@H]2[C@@]1(O)COC(=O)C(OC(=O)CC(C)C)C(C)C (stereo partly specified) [VALERIOTETRATE A] | 3.1 µM | 8.2 µM | > 10 µM | 9.9 µM
